From ChEMBL document CHEMBL1765085, “Cytotoxic and apoptosis-inducing activities of triterpene acids from Poria cocos” (J Nat Prod, 2011) come the findings set out here.

Active and inactive are the calls of the source. The rule behind the calls is not given here.

Assay [1] has as its system A549. The assay can be described thus: Induction of apoptosis in human A549 cells assessed as viable cells at 30 uM after 48 hrs by AnnexinV/propidium iodide staining (Rvb =91.2%). In kind it is functional. To be noted: A549, 48 h, read-out: Activity.
Assay [2] deals with HL-60. The assay can be described thus: Cell cycle arrest in human HL60 cells assessed as accumulation at G2/M phase at 30 uM after 24 hrs by flow cytometry (reference value: 6.0%). In kind it is functional. The gist of the method:
(§1)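 Cells seeded at 1 × 10^5 per sample for HL60 and 1.5 × 10^5 for A549, then exposed to 30 μM for 0, 24 or 48 h. After a PBS wash, DNA was stained with Nim-DAPI for 10 min at room temperature. Phase distribution was read by flow cytometry, with the sub-G1 (fragmented DNA) fraction taken as the apoptosis index. Values are means of three experiments.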

In assay [3] the test system is HL-60. As to the kind of experiment: Induction of mitochondrial signal transduction pathway-mediated apoptosis in human HL60 cells assessed as increase in cleaved caspase-9 level at 30 uM after 8 hrs by Western blot analysis. In kind it is functional, cell-based. The method, boiled down:
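HL60 cells (1 × 10^6) pre-incubated 24 h, then exposed to 30 μM final for 8 h. Whole-cell lysates in extraction buffer, resolved on 15% SDS-PAGE, blotted to PVDF, probed overnight at 4 °C with anti-caspase-8 or anti-caspase-9 primary antibodies, β-actin as loading reference. Procaspase loss and cleaved caspase bands read.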

In the next assay the test system is OVCAR-3. As to the kind of experiment: Cytotoxicity in human OVCAR3 cells assessed as cell viability after 48 hrs by MTT assay. The format is functional, cell-based. The note with it: OVCAR-3, 48 h. The method, boiled down:
(§2)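 Growth conditions: RPMI 1640 for HL60, CRL1579, NIH:OVCAR-3, SK-BR-3, DU145 and PANC-1; D-MEM for A549; MEM for WI-38; all with 10% FBS and antibiotics, 37 °C, 5% CO2. Seeded at 3 × 10^3 cells/well (OVCAR-3 1 × 10^4), then treated 48 h with 10^-4 to 10^-6 M. MTT for 3 h, formazan dissolved in 0.04 M HCl/2-propanol, A570/630. IC50 (50% growth inhibition) from triplicates.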

Assay [4] concerns A549. As to the kind of experiment: Cell cycle arrest in human A549 cells assessed as accumulation at S phase at 30 uM after 48 hrs by flow cytometry (reference value: 27.7%). The format is functional. The method, boiled down:
as §1

Assay [5] has as its system A549. As to the kind of experiment: Cytotoxicity in human A549 cells assessed as cell viability after 48 hrs by MTT assay. In kind it is functional, cell-based. To be noted: A549, 48 h. The method, boiled down: as §2
The test system of assay [6] is A549. As to the kind of experiment: Cell cycle arrest in human A549 cells assessed as accumulation at G2/M phase at 30 uM after 24 hrs by flow cytometry (reference value: 4.9%). The format is functional. The gist of the method:
as §1

Assay [7] deals with A549. As to the kind of experiment: Induction of apoptosis in human A549 cells assessed as early apoptotic cells at 30 uM after 24 hrs by AnnexinV/propidium iodide staining (Rvb =4.3%). The format is functional.
A short description of assay [8]: Cytotoxicity in human AZ-521 cells assessed as cell viability after 48 hrs by MTT assay. The note with it: AZ-521, 48 h. In kind it is functional, cell-based.
Assay [9] deals with A549. As to the kind of experiment: Induction of apoptosis in human A549 cells assessed as viable cells at 30 uM after 24 hrs by AnnexinV/propidium iodide staining (Rvb =91.2%). The format is functional. The note with it: A549, 24 h, read-out: Activity.
Assay [10] concerns HL-60. The assay can be described thus: Induction of mitochondrial signal transduction pathway-mediated apoptosis in human HL60 cells assessed as increase in Bax level at 30 uM after 8 to 24 hrs by Western blot analysis. The note with it: TDE = time-dependent effect.
The test system of the next assay is SK-BR-3. As to the kind of experiment: Cytotoxicity in human SK-BR-3 cells assessed as cell viability after 48 hrs by MTT assay. To be noted: SK-BR-3, 48 h. In kind it is functional, cell-based. The method, boiled down:
as §2

The test system of assay [11] is HL-60. As to the kind of experiment: Cell cycle arrest in human HL60 cells assessed as accumulation at sub-G1 phase at 30 uM after 48 hrs by flow cytometry (reference value: 3.0%). The format is functional. The gist of the method:
as §1

Assay [12] relates to A549. As to the kind of experiment: Induction of apoptosis in human A549 cells assessed as necrotic cells at 30 uM after 48 hrs by AnnexinV/propidium iodide staining (Rvb =3.4%). In kind it is functional.
Assay [13] relates to HL-60. As to the kind of experiment: Cell cycle arrest in human HL60 cells assessed as accumulation at S phase at 30 uM after 48 hrs by flow cytometry (reference value: 42.6%). In kind it is functional. The method, boiled down: as §1
Assay [14] concerns A549. As to the kind of experiment: Induction of mitochondrial signal transduction pathway-mediated apoptosis in human A549 cells assessed as increase in Bax level at 30 uM after 24 to 48 hrs by Western blot analysis. The format is functional, cell-based. The gist of the method: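 A549 cells (1.5 × 10^5) were pre-incubated 24 h, then given 30 μM for 24 or 48 h. Whole-cell lysates were run on 15% SDS-PAGE, transferred to PVDF and probed overnight at 4 °C for Bax, Bcl-2 and β-actin. The Bcl-2 band was quantified by densitometry relative to untreated cells, n = 3.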

The test system of assay [15] is A549. As to the kind of experiment: Cell cycle arrest in human A549 cells assessed as accumulation at Go/G1 phase at 30 uM after 24 hrs by flow cytometry (reference value: 64.3%). In kind it is functional. The gist of the method: as §1
Assay [16] concerns A549. The assay can be described thus: Induction of apoptosis in human A549 cells assessed as necrotic cells at 30 uM after 24 hrs by AnnexinV/propidium iodide staining (Rvb =3.4%). The format is functional.
Assay [17] has as its system HL-60. As to the kind of experiment: Induction of apoptosis in human HL60 cells assessed as viable cells at 30 uM after 48 hrs by AnnexinV/propidium iodide staining (Rvb =85.6%). The format is functional. The note with it: HL-60, 48 h, read-out: Activity.
Another assay has as its system DU-145. As to the kind of experiment: Cytotoxicity in human DU145 cells assessed as cell viability after 48 hrs by MTT assay. The format is functional, cell-based. To be noted: DU-145, 48 h. The method, boiled down:
as §2

Assay [18] relates to HL-60. As to the kind of experiment: Induction of apoptosis in human HL60 cells assessed as viable cells at 30 uM after 24 hrs by AnnexinV/propidium iodide staining (Rvb =85.6%). The format is functional. To be noted: HL-60, 24 h, read-out: Activity.
In assay [19] the test system is A549. As to the kind of experiment: Induction of apoptosis in human A549 cells assessed as late apoptotic cells at 30 uM after 24 hrs by AnnexinV/propidium iodide staining (Rvb =1.1%). In kind it is functional.
Assay [20] relates to A549. As to the kind of experiment: Induction of apoptosis in human A549 cells assessed as late apoptotic cells at 30 uM after 48 hrs by AnnexinV/propidium iodide staining (Rvb =1.1%). The format is functional.
In assay [21] the test system is A549. As to the kind of experiment: Cell cycle arrest in human A549 cells assessed as accumulation at sub-G1 phase at 30 uM after 48 hrs by flow cytometry (reference value: 3.1%). In kind it is functional. The gist of the method: as §1

For the compound `C=C(CC[C@@H](CO)[C@H]1[C@H](O)C[C@@]2(C)C3=CC[C@@H](C(=C)C)[C@](C)(CCCO)C3=CC[C@]12C)C(C)C` [PORICOTRIOL A], the viability at 30 µM with A549 [1] is 49.3%; in the assay on A549 [9] it was 89.2%; with HL-60 [17], 14.7%; with HL-60 [18], 34.8%. Moreover, the Activity in the assay on HL-60 [2] was 8.8%; with A549 [4], 6%; in the assay with A549 [6], 7.5%; in the assay on A549 [7], 3.5%; in the assay with HL-60 [10], “tde”; in the assay with HL-60 [11], 38.7%. Besides, the Activity in the assay with A549 [12] is given as 6.3%; in the assay on HL-60 [13], 30.5%; in the assay with A549 [15], 77.2%; with A549 [16] it was 4.3%; with A549 [19] it was 2.9%; in the assay with A549 [20], 20.2%. For the same compound, the Activity with A549 [21] stood at 17.4%. Moreover, the outcome in the assay with HL-60 [3] was Active. Moreover, the IC50 with OVCAR-3 was found to be 2200 nM; with A549 [5], 4200 nM; in assay [8], 1400 nM; in the assay with SK-BR-3, 1200 nM; in the assay with DU-145, 14500 nM. The result in the assay on A549 [14] was inactive.
